The text below walks through data of ChEMBL document CHEMBL4002598, “Fusaric acid and analogues as Gram-negative bacterial quorum sensing inhibitors” (Eur J Med Chem, 2017).

Data set [1] has as its system Escherichia coli. Nature of the data set: Growth inhibition of Escherichia coli at 0.39 to 100 ug/ml. Put shortly: (§1)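 luxI-gfp E. coli reporter grown 16 h at 37 °C, shaking 180 rpm, then diluted to OD450 0.1 in BT minimal medium with 10% A10, 0.5% glucose and 0.5% Casamino Acids. 3-oxo-C6-HSL added at 10 nM final. Compounds run in triplicate as 2-fold dilutions from 100 μg/ml. GFP (ex 485/em 535) and OD450 read every 15 min for 14 h at 34 °C. IC50 taken from GFP curves.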

The nature of data set [2]: Inhibition of LuxR-dependent quorum sensing activity in Escherichia coli harboring reporter plasmid LuxI-GFP assessed as reduction in 3-oxo-C6-HSL-induced GFP expression measured every 15 mins for 14 hrs by fluorescence assay. The method, boiled down: as §1
The target of data set [3] is T1, HTH-type quorum-sensing regulator RhlR (Pseudomonas aeruginosa (strain ATCC 15692 / PAO1 / 1C / PRS 101 / LMG12228)) (UniProt P54292).
T1 sequence (whole entry): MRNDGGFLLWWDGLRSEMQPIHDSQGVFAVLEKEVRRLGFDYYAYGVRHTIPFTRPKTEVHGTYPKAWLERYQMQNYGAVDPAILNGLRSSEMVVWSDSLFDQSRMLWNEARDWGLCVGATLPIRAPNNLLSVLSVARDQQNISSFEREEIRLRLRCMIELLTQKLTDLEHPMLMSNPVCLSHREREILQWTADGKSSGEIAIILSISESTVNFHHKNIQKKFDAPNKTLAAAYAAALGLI
Nature of the data set: Inhibition of RhlR-dependent quorum sensing activity in Pseudomonas aeruginosa harboring reporter plasmid rhlA-gfp assessed as reduction in GFP expression up to 100 ug/ml measured every 15 mins for 14 hrs by fluorescence assay. The method, boiled down: (§2)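 P. aeruginosa lasB-gfp and rhlA-gfp reporters, grown 16 h at 37 °C with shaking, then diluted to OD450 0.1 in BT minimal medium (10% A10, 0.5% glucose, 0.5% Casamino Acids). No added signal molecule. Fluorescence at 485/535 nm and growth monitored every 15 min for 14 h at 34 °C. Concentrations up to 100 µg/ml.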

For data set [4], the system named is Pseudomonas aeruginosa. Nature of the data set: Inhibition of LasR-dependent quorum sensing activity in Pseudomonas aeruginosa harboring reporter plasmid lasB-GFP assessed as reduction in GFP expression up to 100 ug/ml measured every 15 mins for 14 hrs by fluorescence assay. Put shortly:
as §2

In the next data set the test system is Saccharomyces cerevisiae. Nature of the data set: Inhibition of yeast Pma1 at 100 uM preincubated for 30 mins by spectrophotometric method. Put shortly:
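Pma1 purified from Saccharomyces cerevisiae plasma membrane, 0.5 µg per reaction. Enzyme preincubated 30 min at room temperature with 100 µM compound. Reaction buffer: 5 mM ATP, 10 mM MgSO4, 50 mM KNO3, 5 mM NaN3, 3.5 mM molybdate, 20 mM MES-KOH pH 5.9. Run 30 min, then stopped with acidic molybdate/ascorbate/SDS. Released phosphate read at 860 nm after arsenite-citrate treatment (Baginski method).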

Data set [5] is described as follows: Inhibition of quorum sensing system in Agrobacterium tumefaciens harboring traG-LacZ reporter fusion measured after 4 hrs by beta-galactosidase reporter gene assay. (In general: In a reporter assay the amount or activity of a reporter protein is the signal.)
For data set [6], the system named is Escherichia coli. Nature of the data set: Growth inhibition of Escherichia coli at 6.2 to 100 ug/ml. Put shortly:
(§3)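 E. coli luxI-gfp reporter: overnight culture 16 h, 37 °C, 180 rpm, diluted to OD450 0.1 in BT minimal medium with 10% A10, 0.5% glucose, 0.5% Casamino Acids. 3-oxo-C6-HSL at 10 nM final. Growth read as OD450 every 15 min over 14 h at 34 °C alongside GFP. Triplicate, 2-fold dilutions from 100 μg/ml.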

The subject of data set [7] is Escherichia coli. Nature of the data set: Growth inhibition of Escherichia coli at 3.13 ug/ml. Put shortly:
as §3

In data set [8] the test system is Escherichia coli. Nature of the data set: Inhibition of LuxR-dependent quorum sensing activity in Escherichia coli harboring reporter plasmid LuxI-GFP assessed as reduction in 3-oxo-C6-HSL-induced GFP expression at 3.1 ug/ml measured every 15 mins for 14 hrs by fluorescence assay. The method, boiled down:
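E. coli luxI-gfp monitor: overnight culture 16 h, 37 °C, 180 rpm, diluted to OD450 0.1 in BT minimal medium with 10% A10, 0.5% glucose, 0.5% Casamino Acids. Signal 3-oxo-C6-HSL at 10 nM final. GFP read at ex 485/em 535 nm and OD450 every 15 min, 14 h, 34 °C. Triplicate, 2-fold dilutions from 100 μg/ml.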

In data set [9] the test system is Escherichia coli. Nature of the data set: Inhibition of LuxR-dependent quorum sensing activity in Escherichia coli harboring reporter plasmid LuxI-GFP assessed as reduction in 3-oxo-C6-HSL-induced GFP expression up to 100 ug/ml measured every 15 mins for 14 hrs by fluorescence assay. The method, boiled down: as §1
Data set [10] concerns Pseudomonas aeruginosa. The data set is described as follows: Growth inhibition of Pseudomonas aeruginosa at >125 ug/ml.
In data set [11] the test system is Pseudomonas aeruginosa. The data set is described as follows: Inhibition of LasR-dependent quorum sensing activity in Pseudomonas aeruginosa harboring reporter plasmid lasB-GFP assessed as reduction in GFP expression at >125 ug/ml measured every 15 mins for 14 hrs by fluorescence assay. The method, boiled down:
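P. aeruginosa lasB-gfp monitor: 16 h overnight culture (37 °C, 180 rpm) diluted to OD450 0.1 in BT minimal medium plus 10% A10, 0.5% glucose, 0.5% Casamino Acids. No signal molecule added. GFP at ex 485/em 535 nm with growth, every 15 min over 14 h at 34 °C. Triplicate, 2-fold dilutions from 1000 μg/ml.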

Data set [12] deals with Escherichia coli. The data set is described as follows: Inhibition of LuxR-dependent quorum sensing activity in Escherichia coli harboring reporter plasmid LuxI-GFP assessed as reduction in 3-oxo-C6-HSL-induced GFP expression at 6.2 to 50 ug/ml measured every 15 mins for 14 hrs by fluorescence assay.

SMILES strings stand for the structures. ≈ marks a conversion by molar mass, not a printed value. Calls of active or inactive are those of the source. No cut-off for these calls is given here.

In general, IC50 refers to the concentration that inhibits the measured activity by half. In the case of `COC(=O)c1ccc(OCC(=O)Nc2ccccc2)cn1`, the “growth inhibition (GI)” value in the data set with Escherichia coli [1] is recorded as “Non-Toxic”. Also, the IC50 in data set [2] was found to be 64 µg/mL (≈ 224 µM). The inhibition result (in [3]; in the data set on Pseudomonas aeruginosa [4]; in the data set with Saccharomyces cerevisiae) was “inactive” throughout.

As for `COC(=O)c1ccc(-c2cccc(OC)n2)cn1`, in the data set with Escherichia coli [1], the “growth inhibition (GI)” value is given as “Non-Toxic”. In addition, the IC50 in data set [2] was determined as 95 µg/mL (≈ 389 µM). The inhibition result (in data set [3]; in the data set on Pseudomonas aeruginosa [4]; in the data set with Saccharomyces cerevisiae) was “inactive” each time.

Regarding `O=[N+]([O-])c1cc[n+]([O-])cc1`, in data set [5], the 50% inhibitory concentration (IC50) amounted to 171 µM.

Regarding `CCCCc1ccc(C(=O)O)nc1` [FUSARIC ACID], the entries for the “growth inhibition (GI)” value with Escherichia coli [6] and in the data set on Escherichia coli [7] were “Toxic” and “Non-Toxic”, respectively. In addition, the inhibition result (in [3]; in the data set on Pseudomonas aeruginosa [4]; in the data set with Saccharomyces cerevisiae) was “inactive” in each case. Besides, in the data set on Escherichia coli [8], the inhibition result is “Active”.

With `COC(=O)c1ccc(Br)cn1`, the inhibition result (in [3]; in the data set with Pseudomonas aeruginosa [4]; in the data set on Saccharomyces cerevisiae; with Escherichia coli [9]) was “inactive” throughout. Besides, the “growth inhibition (GI)” value in the data set on Pseudomonas aeruginosa [10] is listed as “Non-Toxic”. Moreover, the inhibition entry with Pseudomonas aeruginosa [11] is “Active”.

On to `CCCCc1ccc(C(=O)OCC)nc1`, for which the “growth inhibition (GI)” value in the data set on Escherichia coli [1] is “Non-Toxic”. The IC50 in [2] is 55 µg/mL (≈ 265 µM). Further, the inhibition result in the data set with Escherichia coli [12] was “Active”. In addition, the inhibition entry (in [3]; in the data set on Pseudomonas aeruginosa [4]; with Saccharomyces cerevisiae) was “inactive” throughout.

Regarding `CCOC(=O)c1ccc(-c2ccccc2)cn1`, the “growth inhibition (GI)” value in the data set on Escherichia coli [1] is recorded as “Non-Toxic”. The IC50 in data set [2] came out at 12 µg/mL (≈ 52.8 µM). Besides, the inhibition result (in data set [3]; in the data set with Pseudomonas aeruginosa [4]; in the data set with Saccharomyces cerevisiae) was “inactive” throughout.
